Source: PubChem BioAssay AID602126 (Broad Institute, 2011)
The source made the active and inactive calls.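 The calls were made as follows: active = compounds cutting cell ATP light whose fitted AC50 is at most double the top dose tried; inconclusive = flat moderate signal loss, or an unreliable curve fit; inactive = the rest.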

What was measured:
[1] = ldlA[mSR-BI] cell viability loss – CellTiter-Glo luminescence, 24 h, dry powder, set 5, cytotoxicity control for SR-BI HDL uptake inhibitor project, dose response (AID 602126); settings: ldlA[mSR-BI] CHO cells viability, CellTiter-Glo ATP luminescence, 24 h; at 35 µM (top of the series)
How it was run: (§1)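 Detection: luminescence of cellular ATP via CellTiter-Glo luciferase reagent; test system: ldlA[mSR-BI] cells; read-out: IC50 of cell viability from ATP-dependent luminescence; schedule: 24 h compound exposure at 37 °C, then 10 min with detection reagent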

[2] = tested on: ldlA[mSR-BI] CHO cells viability, CellTiter-Glo ATP luminescence, 24 h; test: as above
How it was run: as §1

In the case of `O=C(Nc1ccc(-c2nc3cc(NC(=O)c4ccc(NC(=O)c5cccc6ccccc56)cc4)ccc3[nH]2)cc1)c1ccc(NC(=O)c2cccc3ccccc23)cc1`, the activity change, negative = cytotoxicity [1] is reported as -8.2% (inactive).

For `C[C@@H]1CN([C@H](C)CO)C(=O)Cc2cc(NC(=O)Cc3cn(C)c4ccccc34)ccc2O[C@H]1CN(C)S(=O)(=O)c1ccc(F)cc1`, the activity change, negative = cytotoxicity [1] was -14% (inactive).

For `C[C@H](CO)N1C[C@H](C)[C@H](CN(C)S(=O)(=O)c2ccc(F)cc2)Oc2ccc(NC(=O)Cc3ccccc3)cc2C1=O`, the activity change, negative = cytotoxicity [1] was -6.53% (inactive).

In the case of `CCC(=O)N1CCc2cc(-c3cnc(NC(C)=O)[nH]3)ccc21`, the activity change, negative = cytotoxicity [1] is reported as -35.4% (inactive).

For `O=C(Nc1nc(-c2ccc3c(c2)CCN3C(=O)C2CC2)cs1)c1ccco1`, the activity change, negative = cytotoxicity [1] was -26.1% (inactive).

For `CCC(=O)N1CCc2cc(-c3csc(NC(=O)c4ccc(F)c(OC)c4)n3)ccc21`, the activity change, negative = cytotoxicity [1] was -10.7% (inactive).

For `COc1ccccc1-c1nnn(CC(=O)N(C2CCCCC2)C(C)C(=O)NC2CCCC2)n1` (stereo not drawn), the activity change, negative = cytotoxicity [1] was 1.77% (inactive).

With `COc1ccc(-c2nnn(CC(=O)N(C)C(C)C(=O)NC3CCCC3)n2)cc1OC` (stereo not drawn) the activity change, negative = cytotoxicity [1] was -6.96% (inactive).

In the case of `CCCn1ccc2cc(-c3csc(NC(=O)c4ccco4)n3)ccc21`, the activity change, negative = cytotoxicity [1] is reported as -34.1% (inactive).

For `Cc1cc(C(=O)C(C)OC(=O)C2=NNC(=O)CC2)c(C)n1-c1ccc(OC(F)F)cc1` (stereo not drawn), the activity change, negative = cytotoxicity [1] was -26.5% (inactive).

With `COc1ccc(-c2nnn(CC(=O)N(C3CC3)C(C)C(=O)NC3CCCC3)n2)cc1OC` (stereo not drawn) the activity change, negative = cytotoxicity [1] was -16% (inactive).

With `COc1ccc(-c2nnn(CC(=O)N(C3CCCCC3)C(C)C(=O)NC(C)C)n2)cc1OC` (stereo not drawn) the activity change, negative = cytotoxicity [1] was -0.753% (inactive).

With `C[C@@H]1CN([C@@H](C)CO)C(=O)c2cc(NC(=O)Cc3cn(C)c4ccccc34)ccc2O[C@H]1CN(C)S(=O)(=O)c1ccc(Cl)cc1` the activity change, negative = cytotoxicity [1] was -7.85% (inactive).

For `COC(=O)N1CCc2cc(-c3csc(NC(=O)c4ccco4)n3)ccc21`, the activity change, negative = cytotoxicity [1] was -18.6% (inactive).

With `COc1ccc(-c2nnn(CC(=O)N(C3CCCCC3)C(C)C(=O)NC(C)(C)C)n2)cc1OC` (stereo not drawn) the activity change, negative = cytotoxicity [1] was -2.38% (inactive).

For `C[C@H]1CN([C@@H](C)CO)C(=O)c2cccc(NS(C)(=O)=O)c2O[C@@H]1CN(C)Cc1ccc(Cl)c(Cl)c1`, the activity change, negative = cytotoxicity [1] was -10.3% (inactive).

With `CCC(=O)N1CCc2cc(-c3csc(NC(=O)c4ccno4)n3)ccc21` the activity change, negative = cytotoxicity [1] was 0.915% (inactive).

With `CCC(=O)N1CCc2cc(-c3coc(NC(=O)c4ccco4)n3)ccc21` the activity change, negative = cytotoxicity [1] was -8.19% (inactive).

With `C[C@H]1CN([C@@H](C)CO)C(=O)c2cccc(NC(=O)Nc3ccccc3)c2O[C@@H]1CN(C)C` the activity change, negative = cytotoxicity [1] was -7.64% (inactive).

For `C[C@H]1CN([C@@H](C)CO)C(=O)c2cc(NC(=O)Cc3cn(C)c4ccccc34)ccc2O[C@@H]1CN(C)S(=O)(=O)c1ccc(F)cc1`, the activity change, negative = cytotoxicity [1] was -15.6% (inactive).

With `CC(C)(C)OC(=O)N1CCc2cc(-c3noc(NC(=O)c4ccco4)n3)ccc21` the activity change, negative = cytotoxicity [1] was -3.91% (inactive).

For `CNC[C@@H]1Oc2ccc(NC(=O)Cc3cn(C)c4ccccc34)cc2C(=O)N([C@H](C)CO)C[C@H]1C`, the activity change, negative = cytotoxicity [1] was 2.26% (inactive).

With `Cc1cc(C)c2c(c1)NC(c1cc3c(cc1Br)OCO3)C1CC=CC21` (stereo not drawn) the activity change, negative = cytotoxicity [1] was -26.7% (inactive).

In the case of `CCC(=O)N1CCc2cc(-c3cnc(NC(=O)c4ccco4)[nH]3)ccc21`, the activity change, negative = cytotoxicity [1] is reported as 2.33% (inactive).

With `CCC(=O)N1CCc2cc(-c3coc(N)n3)ccc21` the activity change, negative = cytotoxicity [1] was 3.91% (inactive).

With `Cc1ccc(-c2nnc(N3CCC(C)CC3)c3ccccc23)cc1C` the activity change, negative = cytotoxicity [1] was -8.22% (inactive).

In the case of `C[C@@H]1CN([C@H](C)CO)C(=O)c2cc(NC(=O)Cc3cn(C)c4ccccc34)ccc2O[C@H]1CN(C)S(=O)(=O)c1ccc(Cl)cc1`, the activity change, negative = cytotoxicity [1] is reported as -18.6% (inactive) and the AC50 [2] is reported as > 70 µM (inactive).
